# High-throughput results deposited in PubChem by several laboratories.
# A selection: hits, their analogues and other compounds. The true share with any hit is near 1.5%.
# RBBP9 inhibitor = human RBBP9 hydrolase inhibition | inhibition, % at 7.94 µM | AID 1515 | recombinant RBBP9, FP-Rh probe fluorescence polarization | O75884 | actives 0.2% (n = 220,000);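 active means inhibition above the campaign mean of all tested compounds plus 3 SD, cut at about 14% in these data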;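 further: plate controls were DMSO wells with RBBP9 for no effect and wells lacking RBBP9 protein for full effect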
#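 system = RBBP9 protein | input = RBBP9 at 2.5 µM in dispensed solution, before mixing | measured by = fluorescence polarization (mP), excitation 525 nm, emission 598 nm | incubation = enzyme-compound preincubation 30 min, then probe labeling 45 min, 25 °C | buffer or medium = Tris-NaCl-Pluronic buffer, pH 8.0 | compound = single dose 7.94 µM | also added = FP-Rh probe, 375 nM dispensing solution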
# EP2 modulator = modulates human prostaglandin E2 receptor EP2 signaling. P43116. EP2-expressing cells, cAMP HTRF FRET, PGE2 co-stimulation. induction, % at 25 µM. actives 0.83% (n = 260,000);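 active means compounds whose cAMP rise, as percent of the full-agonist control response, exceeds 60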;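 further: rat C6 glioma line stably carrying human EP2 under a CMV promoter; the protocol text gives 20 µM as final concentration; 100% = response of wells given 1 µM PGE2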
# ABCB1 inh = inhibitors of human ABCB1 transporter, ABCG2 counter-screen. P08183. CCRF-Adr cells, JC-1 efflux, flow cytometry. inhibition, % at 6.6 µM. actives 0.067% (n = 190,000). AID 1326; in the data active means inhibition above about 40%;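 further: 0% = vehicle and 100% = reference inhibitor; higher value means more JC-1 retained so stronger ABCB1 efflux block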
# EP2 antag = EP2 receptor (human) inhibition; actives 0.52% (n = 260,000); AID 1422; P43116; C6 glioma cells expressing human EP2, cAMP TR-FRET; cells stimulated with saturating PGE2; inhibition, % at 25 µM;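 active means percent inhibition above 40 after rounding to a whole number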;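 further: rat C6 glioma host cells with rolipram phosphodiesterase inhibitor present; the protocol text gives 20 µM as final concentration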
# ABCG2 block = human ABCG2 inhibition, ABCB1 as counter-screen; inhibition, % at 6.6 µM; Q9UNQ0; actives 0.1% (n = 190,000); IgMXP3 cells, JC-1 efflux, flow cytometry;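 active means inhibition above 80%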;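 further: 0% = DMSO and 100% = nicardipine control wells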
# Target sequence (Q9UNQ0 whole entry, looked up): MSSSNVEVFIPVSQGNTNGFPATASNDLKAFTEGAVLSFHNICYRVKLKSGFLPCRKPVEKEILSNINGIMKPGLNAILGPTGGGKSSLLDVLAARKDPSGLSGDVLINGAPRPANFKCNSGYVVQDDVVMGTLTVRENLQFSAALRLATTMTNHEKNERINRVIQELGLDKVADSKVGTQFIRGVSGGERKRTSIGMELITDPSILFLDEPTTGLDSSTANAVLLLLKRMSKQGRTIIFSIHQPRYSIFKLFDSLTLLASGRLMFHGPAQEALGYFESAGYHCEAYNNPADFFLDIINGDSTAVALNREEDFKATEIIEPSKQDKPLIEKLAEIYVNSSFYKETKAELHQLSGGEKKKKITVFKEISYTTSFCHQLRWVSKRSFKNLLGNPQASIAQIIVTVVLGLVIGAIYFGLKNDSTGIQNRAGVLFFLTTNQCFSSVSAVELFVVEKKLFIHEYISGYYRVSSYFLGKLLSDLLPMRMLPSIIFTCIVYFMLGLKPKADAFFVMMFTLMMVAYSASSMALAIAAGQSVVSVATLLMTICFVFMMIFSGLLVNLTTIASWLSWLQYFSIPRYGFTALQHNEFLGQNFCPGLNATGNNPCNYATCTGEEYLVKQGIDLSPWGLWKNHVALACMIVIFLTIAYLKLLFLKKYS
#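 Times: 10 min at 25 °C | Test system: Two drug-resistant human cell lines, ABCG2 and ABCB1 | Quantity: 3 million cells/mL final, two lines in 1:1 ratio | Signal: Flow cytometry, 530 nm JC-1 signal | Dosing: Compound at 6.6 µM | Controls: Nicardipine and DMSO wells | Reagent: JC-1 as fluorescent efflux pump substrate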
# ABCB1 confirm = inhibits human ABCB1 efflux, confirmed at single point. actives 7% (n = 270). AID 1451. shares compounds with ABCG2 block. inhibition, % at 6.6 µM. CCRF-Adr cells, JC-1 efflux, flow cytometry;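 active means inhibition of pump activity above 50%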;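 further: 0% = DMSO and 100% = nicardipine full pump inhibition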
# ABCG2 single pt = inhibits human ABCG2 efflux, confirmed at single point | shares compounds with ABCG2 block | IgMXP3 cells, JC-1 efflux, flow cytometry | inhibition, % at 6.6 µM | actives 6% (n = 270) | AID 1453;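 active means inhibition above 50%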;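 further: 0% = DMSO wells and 100% = nicardipine pump inhibitor wells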
# IgMXP3 fluor = IgMXP3 autofluorescence flag for ABCG2 confirmation | IgMXP3 cells, compound autofluorescence 488/530 nm, flow; active compounds read high | fluorescence at 6.6 µM | shares compounds with ABCG2 block | AID 1480 | actives 30% (n = 270);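 active means fluorescence in ABCG2-expressing cells above the plate's control-well mean plus 3 SD, cut at about 15 in these data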;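 further: median cell fluorescence with compound minus that of DMSO-treated control cells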
# CCRF-Adr fluor = CCRF-Adr autofluorescence flag for ABCB1 confirmation; AID 1483; CCRF-Adr cells, compound autofluorescence 488/530 nm, flow cytometry; active compounds read high; shares compounds with ABCG2 block; fluorescence at 6.6 µM; actives 30% (n = 270);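 active means fluorescence beyond the plate control mean plus 3 SD, with a fluorescence-to-maximum score over 2, cut at about 25 in these data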
# Starred values were filed as active, the others as inactive; . = no result shown.
SMILES,RBBP9 inhibitor,EP2 modulator,ABCB1 inh,EP2 antag,ABCG2 block,ABCB1 confirm,ABCG2 single pt,IgMXP3 fluor,CCRF-Adr fluor
O=C(CN1CCC(O)(c2ccccn2)CC1)Nc1cccc(F)c1,.,-36.9,.,.,.,.,.,.,.
Cc1cc(NC(=O)Cn2nnc3sc4c(c3c2=O)CCCC4)no1,-8.2,-5.8,0.4,10.6,1.9,.,.,.,.
O=C(NCc1ccco1)c1ccc2c(c1)N(Cc1ccccc1)CCS2,1.7,16.0,.,4.8,.,.,.,.,.
Cc1cccc(OCC(=O)Nc2nc3ccccc3s2)c1C,.,-54.2,.,14.1,.,.,.,.,.
CCN(CCCNC(=O)CCc1nc(-c2ccc(C)cc2)no1)c1cccc(C)c1,-0.2,12.5,3.0,11.2,82.8*,1.9,32.4,-1.64,-4.24
CC(=O)Oc1c(/C=C(\C#N)C(N)=O)[nH]c2ccccc12,7.2,-100.5,163.3*,94.9*,199.9*,-18.4,-1.4,132*,272*
O=C(Nc1ccc(F)cc1)NC1CCN(Cc2nnnn2Cc2ccco2)CC1,2.0,9.1,1.1,6.5,83.2*,1.1,21.1,-1.74,-2.89
CCCCN(CC)c1nc(N)c2c(N)nc(OCC)cc2c1C#N,-2.3,3.6,4.1,10.3,77.5,8.9,32.6,-0.14,-2.59
COc1ccc(S(=O)(=O)c2cnc3ccc(OC)cc3c2N2CCC3(CC2)OCCO3)cc1,-6.5,19.7,18.7,8.6,92.3*,24.9,21.9,6.76,9.11
Cc1c(C(=O)Nc2ccc(F)cc2)c2ccccn2c1CCc1ccncc1,-1.0,4.3,13.2,4.4,5.4,23.8,26.5,2.66,-0.14
Cc1nc2sc(C#N)c(N)c2c2c1CCCC2,-2.4,.,0.7,16.7,15.8,.,.,.,.
Cc1ccc(N(CCCCN2C(=O)c3ccccc3C2=O)C(=O)c2ccc(Cl)s2)cc1,-5.6,56.6,6.9,5.5,66.8,10.6,21.4,-2.19,-4.64
COc1cc(C2Nc3cc(C)c(C)cc3NC3=C2C(=O)CC(C)(C)C3)cc(OC)c1O (configuration not stated),.,-19.8,.,4.4,.,.,.,.,.
CCN(CC)S(=O)(=O)c1ccc(OC)c(NC(=O)c2cccc(C)c2[N+](=O)[O-])c1,-2.2,-16.9,3.0,10.4,88.4*,0.9,48.5,4.71,2.86
COCCn1c(C)cc(C(=O)CSc2cc(C)c3ccccc3n2)c1C,-4.7,10.2,2.5,6.3,92.5*,1.4,19.3,0.71,2.56
COCCNC(=O)CSc1nc2cc(OC)c(OC)cc2c(=O)n1CCC1=CCCCC1,-3.9,3.1,18.5,4.9,88.2*,8.6,46.5,1.31,-1.44
COc1cc(-c2nc3ccccn3c2/N=C/c2cccc(OC)c2O)ccc1O,-6.3,-1.6,20.1,11.4,29.0,.,.,.,.
COc1ccc(NC(=S)NCc2cccn2C)cc1,-2.1,-20.8,3.3,1.4,74.9,0.8,11.8,-2.19,-4.44
COc1ccccc1C1(NCc2cn(CCC(N)=O)c3ccccc23)CCCC1,.,-75.5,.,7.4,.,.,.,.,.
O=C(NCCCc1ccccc1)Nc1cccc(Cl)c1,-9.5,-7.7,-0.2,10.2,93.5*,1.9,21.1,-0.04,-1.69
CCSc1nc2cc(OC)c(OC)cc2c(=O)n1CCc1ccccc1,-2.8,41.4,2.8,7.3,76.7,5.5,34.9,5.76,0.56
O=C(COC(=O)C(Cc1ccccc1)NC(=O)c1ccco1)NC1CC1 (configuration not stated),-8.2,39.2,0.7,5.8,2.3,.,.,.,.
CCN(CC)P(=O)(Nc1cccc(C(F)(F)F)c1)c1ccc(N(C)C)cc1NC(=O)c1ccco1 (configuration not stated),-9.8,36.9,56.0*,6.5,21.9,61.7*,12.7,-0.04,36.6*
Fc1ccc(-n2c(SCc3cccnc3)nnc2-c2ccncc2)cc1,.,13.2,.,7.7,.,.,.,.,.
CCc1ccc(NC(=O)CSc2nnc(-c3ccco3)n2CC)cc1,.,-58.3,.,5.5,.,.,.,.,.
SMILES,RBBP9 inhibitor,EP2 modulator,ABCB1 inh,EP2 antag,ABCG2 block,ABCB1 confirm,ABCG2 single pt,IgMXP3 fluor,CCRF-Adr fluor
CCOC(=O)N1CCN(/C=C(\C#N)c2nc3ccccc3s2)CC1,3.0,-17.7,64.0*,2.7,87.0*,1.4,17.0,-0.99,15.1
Cc1cc(C)nc(/N=c2/ssnc2Cl)c1,-4.2,-4.5,0.4,11.0,9.4,.,.,.,.
CCCCCCCCNC(=O)c1cccnc1SCC(=O)Nc1ccccc1OC,-9.1,10.0,5.0,8.8,92.5*,24.4,40.4,-1.69,-0.54
CCn1c(SCc2ccccc2Cl)nc2nc3c(cc2c1=O)CCCC3,-5.7,24.4,21.2,7.7,92.5*,17.9,16.2,15.3*,6.21
CCN1/C(=C/C=C/c2oc3ccc4ccccc4c3[n+]2CC)Oc2ccc3ccccc3c21,-26.4,-22.2,24.4,5.3,184.1*,69.3*,-37.3,546*,228*
COc1ccc(-c2nnc3ccc(SCC(=O)Nc4nccs4)nn23)cc1OC,-7.2,-8.2,0.0,4.8,0.7,.,.,.,.
COc1ccc(OCC(=O)Nc2ccccc2C(=O)N2CCOCC2)cc1,-5.5,-15.0,59.6*,9.6,0.0,0.8,4.1,0.36,-1.19
COCCn1c(=O)c2ccccc2c2ccccc2c1=O,-3.9,3.2,0.1,4.0,-1.0,.,.,.,.
CCOc1ccc(N2C(=O)C3ON(c4ccccc4)C(c4cccs4)C3C2=O)cc1 (configuration not stated),-2.3,17.2,95.2*,6.9,29.1,0.7,22.6,-1.24,-0.79
NC1=C(c2ccc([N+](=O)[O-])cc2)C(=O)CO1,4.0,10.7,0.2,4.3,4.4,.,.,.,.
COc1cc(NC(=O)c2sc3nc4ccc(OC)cc4cc3c2N)cc(OC)c1,.,-38.3,.,8.0,.,.,.,.,.
O=C(Cc1cccs1)OCC(=O)c1ccco1,0.9,2.8,0.1,10.0,0.3,.,.,.,.
COc1ccc(N2CCN(C3Cc4ccccc4C3O)CC2)cc1 (configuration not stated),.,-26.2,.,8.8,.,.,.,.,.
CCc1ccc(N2C(=O)C3ON(c4ccccc4)C(c4ccco4)C3C2=O)cc1 (configuration not stated),3.2,49.4,0.6,14.0,2.6,.,.,.,.
CCOC(=O)c1sc2cc([N+](=O)[O-])cc(SCCO)c2c1N,-5.4,-5.6,2.5,6.7,81.8*,0.9,21.1,1.41,-0.69
O=C(CCN1CCCCC1c1cccnc1)NCc1ccccc1 (configuration not stated),-8.2,11.3,0.5,7.7,1.1,.,.,.,.
